According to ChEMBL document CHEMBL1123124, “New antihistaminic N-heterocyclic 4-piperidinamines. 2. Synthesis and antihistaminic activity of 1-[(4-fluorophenyl)methyl]-N-(4-piperidinyl)-1H-benzimidazol-2-a mines” (1985):

Legend:
Rattus norvegicus [1] = experiment: In vivo antihistaminic activity using compound 48/80 induced lethality test in rat after 2 hr of oral administration; assay type: functional
Outline: (§1)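 Protection was survival for 4 h after challenge. ED50 with confidence limits was calculated by Finney from five rats per dose and at least three doses of a geometric series (0.0025–40 mg/kg). Estimated ED50 used at least two rats per dose.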

Rattus norvegicus [2] = experiment: In vivo antihistaminic activity using compound 48/80 induced lethality test after 1 hr of subcutaneous administration in rat; assay type: functional; details: sc; outline: as §1

Compound	ED50 (Rattus norvegicus [1])	ED50 (Rattus norvegicus [2])
COc1ccc(C(=O)Oc2ccc(CCN3CCC(Nc4nc5ccccc5n4Cc4ccc(F)cc4)CC3)cc2)cc1	0.16 mg/kg	0.63 mg/kg
N#CCN1CCC(Nc2nc3ccccc3n2Cc2ccc(F)cc2)CC1	2.5 mg/kg	0.16 mg/kg
Cl.Fc1ccc(Cn2c(NC3CCN(CCc4ccccc4)CC3)nc3ccccc32)cc1	0.63 mg/kg	0.31 mg/kg
COc1ccc(OC)c(CCN2CCC(Nc3nc4ccccc4n3Cc3ccc(F)cc3)CC2)c1	0.63 mg/kg	0.63 mg/kg
CS(=O)(=O)c1ccc(CCN2CCC(Nc3nc4ccccc4n3Cc3ccc(F)cc3)CC2)cc1	> 2.5 mg/kg	1.25 mg/kg
Fc1ccc(Cn2c(NC3CCN(C4CCCCC4)CC3)nc3ccccc32)cc1	> 2.5 mg/kg	0.31 mg/kg
CC(CN1CCC(Nc2nc3ccccc3n2Cc2ccc(F)cc2)CC1)c1ccccc1 (stereo not drawn)	2.5 mg/kg	0.63 mg/kg
CC(=O)c1ccc(OCC(O)CN2CCC(Nc3nc4ccccc4n3Cc3ccc(F)cc3)CC2)cc1 (stereo not drawn)	1.25 mg/kg	0.63 mg/kg
CCCCOc1ccccc1OCC(O)CN1CCC(Nc2nc3ccccc3n2Cc2ccc(F)cc2)CC1 (stereo not drawn)	–	2.5 mg/kg
Cl.Cn1nnn(CCN2CCC(Nc3nc4ccccc4n3Cc3ccc(F)cc3)CC2)c1=O	> 2.5 mg/kg	0.31 mg/kg
Nc1ccc(CCN2CCC(Nc3nc4ccccc4n3Cc3ccc(F)cc3)CC2)cc1	0.63 mg/kg	0.31 mg/kg
COC(=O)Oc1ccc(CCN2CCC(Nc3nc4ccccc4n3Cc3ccc(F)cc3)CC2)cc1	0.16 mg/kg	0.16 mg/kg
OC(CN1CCC(Nc2nc3ccccc3n2Cc2ccc(F)cc2)CC1)c1ccccc1 (stereo not drawn)	> 2.5 mg/kg	0.63 mg/kg
Cl.Fc1ccc(CCN2CCC(Nc3nc4ccccc4n3Cc3ccc(F)cc3)CC2)cc1	> 2.5 mg/kg	0.31 mg/kg
COc1ccc(OCC(O)CN2CCC(Nc3nc4ccccc4n3Cc3ccc(F)cc3)CC2)cc1 (stereo not drawn)	2.5 mg/kg	1.25 mg/kg
COc1cccc(OC)c1OCC(O)CN1CCC(Nc2nc3ccccc3n2Cc2ccc(F)cc2)CC1 (stereo not drawn)	1.25 mg/kg	0.63 mg/kg
COc1ccccc1CCN1CCC(Nc2nc3ccccc3n2Cc2ccc(F)cc2)CC1	0.63 mg/kg	1.25 mg/kg

Compound	ED50 (Rattus norvegicus [1])	ED50 (Rattus norvegicus [2])
Fc1ccc(Cn2c(NC3CCN(CCc4cccs4)CC3)nc3ccccc32)cc1	0.63 mg/kg	0.16 mg/kg
COc1ccc(OCCCN2CCC(Nc3nc4ccccc4n3Cc3ccc(F)cc3)CC2)cc1	0.31 mg/kg	0.31 mg/kg
COc1ccc(S(=O)(=O)CCCN2CCC(Nc3nc4ccccc4n3Cc3ccc(F)cc3)CC2)cc1	2.5 mg/kg	0.31 mg/kg
Fc1ccc(Cn2c(NC3CCN(CCc4ccc(OCc5ccccc5)cc4)CC3)nc3ccccc32)cc1	–	2.5 mg/kg
Cl.N#CC1(c2ccccc2)CCC(N2CCC(Nc3nc4ccccc4n3Cc3ccc(F)cc3)CC2)CC1 (stereo not drawn)	–	> 2.5 mg/kg
Fc1ccc(Cn2c(NC3CCN(CCC=C4c5ccccc5CCc5ccccc54)CC3)nc3ccccc32)cc1	–	> 2.5 mg/kg
CC(Cc1ccccc1)N1CCC(Nc2nc3ccccc3n2Cc2ccc(F)cc2)CC1 (stereo not drawn)	–	2.5 mg/kg
Fc1ccc(Cn2c(NC3CCN(CCc4ccccc4)CC3)nc3cc(Cl)ccc32)cc1	–	> 2.5 mg/kg
CN(C)CCN1CCC(Nc2nc3ccccc3n2Cc2ccc(F)cc2)CC1	–	0.63 mg/kg
COc1ccc(C(=O)N(CCN2CCC(Nc3nc4ccccc4n3Cc3ccc(F)cc3)CC2)C(=O)c2ccc(OC)cc2)cc1.Cl	–	> 2.5 mg/kg
Fc1ccc(Cn2c(NC3CCN(CCN(Cc4ccccc4)Cc4ccccc4)CC3)nc3ccccc32)cc1	–	> 2.5 mg/kg
COC(=O)COc1ccc(CCN2CCC(Nc3nc4ccccc4n3Cc3ccc(F)cc3)CC2)cc1	–	2.5 mg/kg
C=CCOc1ccc(CCN2CCC(Nc3nc4ccccc4n3Cc3ccc(F)cc3)CC2)cc1.Cl	–	2.5 mg/kg
CCCCNC(=O)Oc1ccc(CCN2CCC(Nc3nc4ccccc4n3Cc3ccc(F)cc3)CC2)cc1	–	2.5 mg/kg
Cc1cc(CCN2CCC(Nc3nc4ccccc4n3Cc3ccc(F)cc3)CC2)ccc1OCc1ccccc1	–	> 2.5 mg/kg
Cc1ccc2nc(NC3CCN(CCc4ccccc4)CC3)n(Cc3ccc(F)cc3)c2c1	–	> 2.5 mg/kg
COc1ccc(SCCCN2CCC(Nc3nc4ccccc4n3Cc3ccc(F)cc3)CC2)cc1	–	2.5 mg/kg
